Experimental data published in ChEMBL document CHEMBL1806372, “Cytotoxic ring A-modified steroid analogues derived from Grundmann's ketone” (Eur J Med Chem, 2011).
Active and inactive are the calls of the source. The rule behind the calls is not given here.

Legend:
Format in all cases: functional
[1] = Growth inhibition of human Hs 578T cells assessed as cell growth at 10^-5 M after 48 hrs by sulforhodamine B assay; conditions: read-out: Activity
Outline: (§1)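 NCI 60-cell panel single high-dose screen: compound applied at 10^-5 M for 48 h, endpoint by sulforhodamine B protein-binding dye. Values reported as growth percent of treated cells relative to untreated control cells.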

CCRF-CEM = experiment: Growth inhibition of human CCRF-CEM cells assessed as cell growth at 10^-5 M after 48 hrs by sulforhodamine B assay; conditions: read-out: Activity; outline: as §1
Escherichia coli = experiment: Antibacterial activity against Escherichia coli assessed as zone of inhibition at 5 uL and 32 degC after 36 hrs by disk diffusion method
Outline: (§2)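 Disc diffusion on AC agar, each strain spread evenly over the medium; test compounds given as 1% (w/v) DMSO solutions. Plates covered and incubated 36 h at 32 °C, then the diameter of the zone of inhibited growth measured in mm. Tetracycline served as antibacterial reference.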

RXF 393 = experiment: Growth inhibition of human RXF393 cells assessed as cell growth at 10^-5 M after 48 hrs by sulforhodamine B assay; conditions: RXF 393, 48 h, read-out: Activity
Outline: (§3)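 NCI-60 single high-dose screen run under the NCI protocol. Cells were incubated with compound at 10^-5 M for 48 h. The end point was determined by sulforhodamine B protein staining. Results are reported as percent growth of treated cells relative to untreated control cells.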

KM12 = experiment: Growth inhibition of human KM12 cells assessed as cell growth at 10^-5 M after 48 hrs by sulforhodamine B assay; conditions: KM12, 48 h, read-out: Activity; outline: as §1
SF-268 = experiment: Growth inhibition of human SF268 cells assessed as cell growth at 10^-5 M after 48 hrs by sulforhodamine B assay; conditions: SF-268, 48 h, read-out: Activity; outline: as §3
DU-145 = experiment: Growth inhibition of human DU145 cells assessed as cell growth at 10^-5 M after 48 hrs by sulforhodamine B assay; conditions: DU-145, 48 h, read-out: Activity; outline: as §1
CAKI-1 = experiment: Growth inhibition of human Caki1 cells assessed as cell growth at 10^-5 M after 48 hrs by sulforhodamine B assay; conditions: CAKI-1, 48 h, read-out: Activity; outline: as §1
M14 = experiment: Growth inhibition of human M14 cells assessed as cell growth at 10^-5 M after 48 hrs by sulforhodamine B assay; conditions: M14, 48 h, read-out: Activity; outline: as §3
Staphylococcus equorum = experiment: Antibacterial activity against Staphylococcus equorum assessed as zone of inhibition at 5 uL and 32 degC after 36 hrs at by disk diffusion method; outline: as §2
Malme-3M = experiment: Growth inhibition of human MALME-3M cells assessed as cell growth at 10^-5 M after 48 hrs by sulforhodamine B assay; conditions: read-out: Activity; outline: as §3
UO-31 = experiment: Growth inhibition of human UO31 cells assessed as cell growth at 10^-5 M after 48 hrs by sulforhodamine B assay; conditions: UO-31, 48 h, read-out: Activity
Outline: (§4)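 NCI 60-cell panel single-dose screen under the NCI protocol. Cells are exposed to compound at one concentration (10^-5 M) for 48 h. The end point is protein staining with sulforhodamine B. Each line is reported as percent growth of treated cells relative to untreated control cells.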

OVCAR-8 = experiment: Growth inhibition of human OVCAR8 cells assessed as cell growth at 10^-5 M after 48 hrs by sulforhodamine B assay; conditions: OVCAR-8, 48 h, read-out: Activity; outline: as §3
COLO 205 = experiment: Growth inhibition of human COLO205 cells assessed as cell growth at 10^-5 M after 48 hrs by sulforhodamine B assay; conditions: COLO 205, 48 h, read-out: Activity; outline: as §1
UACC-257 = experiment: Growth inhibition of human UACC257 cells assessed as cell growth at 10^-5 M after 48 hrs by sulforhodamine B assay; conditions: UACC-257, 48 h, read-out: Activity; outline: as §4
SW-620 = experiment: Growth inhibition of human SW620 cells assessed as cell growth at 10^-5 M after 48 hrs by sulforhodamine B assay; conditions: SW-620, 48 h, read-out: Activity; outline: as §4
TK-10 = experiment: Growth inhibition of human TK10 cells assessed as cell growth at 10^-5 M after 48 hrs by sulforhodamine B assay; conditions: TK-10, 48 h, read-out: Activity; outline: as §4
U-251 = experiment: Growth inhibition of human U251 cells assessed as cell growth at 10^-5 M after 48 hrs by sulforhodamine B assay; conditions: U-251, 48 h, read-out: Activity; outline: as §4
HCT-15 = experiment: Growth inhibition of human HCT15 cells assessed as cell growth at 10^-5 M after 48 hrs by sulforhodamine B assay; conditions: HCT-15, 48 h, read-out: Activity; outline: as §1
K562 = experiment: Growth inhibition of human K562 cells assessed as cell growth at 10^-5 M after 48 hrs by sulforhodamine B assay; conditions: K562, 48 h, read-out: Activity; outline: as §1
HCT-116 = experiment: Growth inhibition of human HCT116 cells assessed as cell growth at 10^-5 M after 48 hrs by sulforhodamine B assay; conditions: HCT-116, 48 h, read-out: Activity; outline: as §1
SR = experiment: Growth inhibition of human SR cells assessed as cell growth at 10^-5 M after 48 hrs by sulforhodamine B assay; conditions: read-out: Activity; outline: as §4
NCI-H322M = experiment: Growth inhibition of human NCI-H322M cells assessed as cell growth at 10^-5 M after 48 hrs by sulforhodamine B assay; conditions: read-out: Activity; outline: as §3
UACC-62 = experiment: Growth inhibition of human UACC62 cells assessed as cell growth at 10^-5 M after 48 hrs by sulforhodamine B assay; conditions: UACC-62, 48 h, read-out: Activity; outline: as §4
HOP-92 = experiment: Growth inhibition of human HOP92 cells assessed as cell growth at 10^-5 M after 48 hrs by sulforhodamine B assay; conditions: HOP-92, 48 h, read-out: Activity; outline: as §1
A549 = experiment: Growth inhibition of human A549 cells assessed as cell growth at 10^-5 M after 48 hrs by sulforhodamine B assay; conditions: A549, 48 h, read-out: Activity; outline: as §1
SK-MEL-28 = experiment: Growth inhibition of human SK-MEL-28 cells assessed as cell growth at 10^-5 M after 48 hrs by sulforhodamine B assay; conditions: SK-MEL-28, 48 h, read-out: Activity; outline: as §3
MDA-MB-468 = experiment: Growth inhibition of human MDA-MB-468 cells assessed as cell growth at 10^-5 M after 48 hrs by sulforhodamine B assay; conditions: MDA-MB-468, 48 h, read-out: Activity; outline: as §3
EKVX = experiment: Growth inhibition of human EKVX cells assessed as cell growth at 10^-5 M after 48 hrs by sulforhodamine B assay; conditions: read-out: Activity; outline: as §1
MDA-MB-231 = experiment: Growth inhibition of human MDA-MB-231 cells assessed as cell growth at 10^-5 M after 48 hrs by sulforhodamine B assay; conditions: MDA-MB-231, 48 h, read-out: Activity; outline: as §3
A498 = experiment: Growth inhibition of human A498 cells assessed as cell growth at 10^-5 M after 48 hrs by sulforhodamine B assay; conditions: A498, 48 h, read-out: Activity; outline: as §1
NCI/ADR-RES = experiment: Growth inhibition of human NCI/ADR-RES cells assessed as cell growth at 10^-5 M after 48 hrs by sulforhodamine B assay; conditions: read-out: Activity; outline: as §3

CC(C)CCC[C@@H](C)[C@H]1CC[C@H]2C3=CC[C@@H]4C(=O)C=CC(=O)[C@@H]4[C@@H]3CC[C@]12C
growth at 10 µM [1]: 8.12%
growth at 10 µM (CCRF-CEM): 17%
diameter of the inhibition zone (DIZ) (Escherichia coli): inactive
growth at 10 µM (RXF 393): -66.6%
growth at 10 µM (KM12): -10.1%
growth at 10 µM (SF-268): -61.2%
growth at 10 µM (DU-145): 26.6%
growth at 10 µM (CAKI-1): -56.3%
growth at 10 µM (M14): 5.05%
diameter of the inhibition zone (DIZ) (Staphylococcus equorum): inactive
growth at 10 µM (Malme-3M): 17.5%
growth at 10 µM (UO-31): -67.9%
growth at 10 µM (OVCAR-8): 0.17%
growth at 10 µM (COLO 205): 12.4%
growth at 10 µM (UACC-257): 28.7%
growth at 10 µM (SW-620): 20.4%
growth at 10 µM (TK-10): -36.6%
growth at 10 µM (U-251): 11.5%
growth at 10 µM (HCT-15): 11.3%
growth at 10 µM (K562): 9.94%
growth at 10 µM (HCT-116): 3.29%
growth at 10 µM (SR): 13.2%
growth at 10 µM (NCI-H322M): 42.6%
growth at 10 µM (UACC-62): -63.2%
growth at 10 µM (HOP-92): -28.9%
growth at 10 µM (A549): 8.75%
growth at 10 µM (SK-MEL-28): -48.5%
growth at 10 µM (MDA-MB-468): 2.69%
growth at 10 µM (EKVX): -10%
growth at 10 µM (MDA-MB-231): 28.6%
growth at 10 µM (A498): -6.21%
growth at 10 µM (NCI/ADR-RES): 7.87%

CC(C)CCC[C@@H](C)[C@H]1CC[C@H]2C3=CCn4c(=O)ccc(=O)n4[C@@H]3CC[C@]12C
growth at 10 µM [1]: -12.2%
growth at 10 µM (CCRF-CEM): -2.44%
diameter of the inhibition zone (DIZ) (Escherichia coli): inactive
growth at 10 µM (RXF 393): -76%
growth at 10 µM (KM12): -65.5%
growth at 10 µM (SF-268): -92.3%
growth at 10 µM (DU-145): -93.7%
growth at 10 µM (CAKI-1): -91.6%
growth at 10 µM (M14): -87.1%
diameter of the inhibition zone (DIZ) (Staphylococcus equorum): inactive
growth at 10 µM (Malme-3M): -98%
growth at 10 µM (UO-31): -88.5%
growth at 10 µM (OVCAR-8): -39.7%
growth at 10 µM (COLO 205): -93.1%
growth at 10 µM (UACC-257): -97.5%
growth at 10 µM (SW-620): -91.6%
growth at 10 µM (TK-10): -83.1%
growth at 10 µM (U-251): -96.9%
growth at 10 µM (HCT-15): -63.7%
growth at 10 µM (K562): -40%
growth at 10 µM (HCT-116): -44.6%
growth at 10 µM (SR): -34.6%
growth at 10 µM (NCI-H322M): -55.3%
growth at 10 µM (UACC-62): -82.4%
growth at 10 µM (HOP-92): -94%
growth at 10 µM (A549): -79.3%
growth at 10 µM (SK-MEL-28): -100%
growth at 10 µM (MDA-MB-468): -49%
growth at 10 µM (EKVX): -82.2%
growth at 10 µM (MDA-MB-231): -89.2%
growth at 10 µM (A498): -94.8%
growth at 10 µM (NCI/ADR-RES): -28.8%

CC(C)CCC[C@@H](C)[C@H]1CC[C@H]2[C@@H]3CCN4C(=O)CCC(=O)N4[C@@H]3CC[C@]12C
growth at 10 µM [1]: 97%
growth at 10 µM (CCRF-CEM): 87.4%
diameter of the inhibition zone (DIZ) (Escherichia coli): 11 mm
growth at 10 µM (RXF 393): 102%
growth at 10 µM (KM12): 105%
growth at 10 µM (SF-268): 74.5%
growth at 10 µM (DU-145): 100%
growth at 10 µM (CAKI-1): 73.5%
growth at 10 µM (M14): 90.5%
diameter of the inhibition zone (DIZ) (Staphylococcus equorum): 9 mm
growth at 10 µM (Malme-3M): 95.6%
growth at 10 µM (UO-31): 76.3%
growth at 10 µM (OVCAR-8): 93.5%
growth at 10 µM (COLO 205): 90.3%
growth at 10 µM (UACC-257): 76.2%
growth at 10 µM (SW-620): 93.2%
growth at 10 µM (TK-10): 108%
growth at 10 µM (U-251): 106%
growth at 10 µM (HCT-15): 106%
growth at 10 µM (K562): 91%
growth at 10 µM (HCT-116): 95%
growth at 10 µM (SR): 79.7%
growth at 10 µM (NCI-H322M): 117%
growth at 10 µM (UACC-62): 88.1%
growth at 10 µM (HOP-92): 77.5%
growth at 10 µM (A549): 84.1%
growth at 10 µM (SK-MEL-28): 76.4%
growth at 10 µM (MDA-MB-468): 122%
growth at 10 µM (EKVX): 83.3%
growth at 10 µM (MDA-MB-231): 98.2%
growth at 10 µM (A498): 89.2%
growth at 10 µM (NCI/ADR-RES): 94.6%
